{"source": "ChEMBL document CHEMBL1139875", "about": "“Discovery of 4-aminobutyric acid derivatives possessing anticonvulsant and antinociceptive activities: a hybrid pharmacophore approach” (2007)", "key": {"Rattus norvegicus [1]": {"system": "Rattus norvegicus", "assay": "Effect on spontaneous pain in Sprague-Dawley rat CCI model assessed as duration of paw withdrawal at 100 mg/kg, ip after 2 hrs", "format": "functional", "conditions": "route intraperitoneal", "summary_of_the_method": "(§1)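 Unilateral CCI of sciatic nerve (Bennett and Xie) in Sprague-Dawley rats under i.p. pentobarbital sodium (65 mg/kg). Spontaneous pain is scored over 5 min after 10 min acclimatization, as cumulative time the ipsilateral paw is held off the floor. Paw lifts from locomotion or repositioning are excluded. Drug is given at 100 mg/kg i.p. with 30% v/v PEG 400 vehicle. Mean ± SEM, n = 4, compared with predrug by ANOVA/Bonferroni.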"}, "Rattus norvegicus [2]": {"system": "Rattus norvegicus", "assay": "Effect on spontaneous pain in Sprague-Dawley rat CCI model assessed as duration of paw withdrawal at 100 mg/kg, ip after 0.5 hr", "format": "functional", "conditions": "route intraperitoneal", "summary_of_the_method": "(§2)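 CCI rats (n = 4) dosed 100 mg/kg i.p. (vehicle 30% v/v PEG 400 in water). After 10 min acclimatization in a cage 5 cm above ground, cumulative time the ipsilateral paw was held off the floor over 5 min recorded, excluding locomotion lifts. Mean ± SEM; ANOVA/Bonferroni versus predrug.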"}, "Rattus norvegicus [3]": {"species": "Rattus norvegicus", "assay": "Anti-dynamic allodynic effect in Sprague-Dawley rat CCI model assessed as latency to paw withdrawal after 2 hr", "format": "functional", "summary_of_the_method": "(§3)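 Rats with sciatic nerve chronic constriction injury (pentobarbital 65 mg/kg i.p. anaesthesia), baseline and day 9 testing, then drug per randomization table. After 10 min acclimatization, affected plantar surface stroked mildly with a cotton-bud; paw lift recorded. n = 4; retested 0.5-2.5 h post-dose.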"}, "Rattus norvegicus [4]": {"system": "Rattus norvegicus", "assay": "Effect on spontaneous pain in Sprague-Dawley rat SNL model assessed as duration of paw withdrawal at 100 mg/kg, ip after 0.5 hr", "format": "functional", "conditions": "route intraperitoneal", "summary_of_the_method": "(§4)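 Rats underwent left L5 spinal nerve ligation (Kim and Chung) under i.p. pentobarbital (65 mg/kg). Spontaneous pain is recorded for 5 min after 10 min acclimatization, as cumulative duration the ipsilateral paw is lifted, excluding locomotor lifts. Dosing is 100 mg/kg i.p. in 30% v/v PEG 400/water, with testing at 0.5–2.5 h. Four rats, mean ± SEM versus predrug, one-way ANOVA with Bonferroni.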"}, "Rattus norvegicus [5]": {"system": "Rattus norvegicus", "assay": "Effect on spontaneous pain in Sprague-Dawley rat CCI model assessed as duration of paw withdrawal at 100 mg/kg, ip after 1.5 hrs", "format": "functional", "conditions": "route intraperitoneal", "summary_of_the_method": "as §1"}, "Rattus norvegicus [6]": {"system": "Rattus norvegicus", "assay": "Effect on spontaneous pain in Sprague-Dawley rat SNL model assessed as duration of paw withdrawal at 100 mg/kg, ip after 1 hr", "format": "functional", "conditions": "route intraperitoneal", "summary_of_the_method": "as §4"}, "Rattus norvegicus [7]": {"system": "Rattus norvegicus", "assay": "Effect on spontaneous pain in Sprague-Dawley rat CCI model assessed as duration of paw withdrawal at 100 mg/kg, ip after 2.5 hrs", "format": "functional", "conditions": "route intraperitoneal", "summary_of_the_method": "as §1"}, "Rattus norvegicus [8]": {"system": "Rattus norvegicus", "assay": "Effect on spontaneous pain in Sprague-Dawley rat CCI model assessed as duration of paw withdrawal at 100 mg/kg, ip after 1 hr", "format": "functional", "conditions": "route intraperitoneal", "summary_of_the_method": "as §2"}, "Rattus norvegicus [9]": {"system": "Rattus norvegicus", "assay": "Effect on spontaneous pain in Sprague-Dawley rat SNL model assessed as duration of paw withdrawal at 100 mg/kg, ip after 1.5 hrs", "format": "functional", "conditions": "route intraperitoneal", "summary_of_the_method": "as §4"}, "Rattus norvegicus [10]": {"system": "Rattus norvegicus", "assay": "Anti-cold allodynia effect in Sprague-Dawley rat CCI model assessed as duration of paw withdrawal at 100 mg/kg, ip after 0.5 hr", "format": "functional", "conditions": "route intraperitoneal", "summary_of_the_method": "(§5)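 CCI by sciatic nerve ligation under pentobarbital (65 mg/kg i.p.). Rats tested at baseline and 9 days post-surgery; those with allodynia dosed i.p. 100 mg/kg, vehicle 30% v/v PEG 400 in water. Acetone (100-200 µL) misted on midplantar affected paw; withdrawal duration recorded, three samples averaged, at least 3 min apart; n = 4.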"}, "Rattus norvegicus [11]": {"system": "Rattus norvegicus", "assay": "Effect on spontaneous pain in Sprague-Dawley rat SNL model assessed as duration of paw withdrawal at 100 mg/kg, ip after 2.5 hrs", "format": "functional", "conditions": "route intraperitoneal", "summary_of_the_method": "as §4"}, "Rattus norvegicus [12]": {"species": "Rattus norvegicus", "assay": "Anti-dynamic allodynic effect in Sprague-Dawley rat CCI model assessed as latency to paw withdrawal after 1 hr", "format": "functional", "summary_of_the_method": "as §3"}, "Rattus norvegicus [13]": {"system": "Rattus norvegicus", "assay": "Anti-cold allodynia effect in Sprague-Dawley rat CCI model assessed as duration of paw withdrawal 100 mg/kg, ip after 2.5 hr", "format": "functional", "conditions": "route intraperitoneal", "summary_of_the_method": "as §5"}, "Mus musculus [14]": {"system": "Mus musculus", "assay": "Anticonvulsant activity in Swiss Albino mouse at 300 mg/kg, ip after 4 hrs by MES test", "format": "functional, organism-based", "parameters": "dose 300 mg/kg", "summary_of_the_method": "(§6)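 Mice (Swiss, 20-25 g) given i.p. doses of 30, 100 and 300 mg/kg under ADD program protocols, three per group, examined at 0.5 and 4 h in MES, scPTZ, scSTY or scPIC seizure tests. Value is the minimum dose protecting half or more of the mice.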"}, "Mus musculus [15]": {"system": "Mus musculus", "assay": "Anticonvulsant activity in Swiss Albino mouse at 100 mg/kg, ip after 4 hrs by scPIC test", "format": "functional, organism-based", "parameters": "dose 100 mg/kg", "summary_of_the_method": "as §6"}, "Mus musculus [16]": {"system": "Mus musculus", "assay": "Analgesic activity in Swiss Albino mouse assessed as inhibition of acetic acid-induced writhing responses at 100 mg/kg, ip", "format": "functional", "conditions": "route intraperitoneal", "summary_of_the_method": "(§7)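 Mice in groups of six dosed i.p. at 100 mg/kg, controls receiving 30% v/v PEG 400 in water. Writhing induced by i.p. 0.1 mL of 3% v/v acetic acid 1 h after drug. Writhes (abdominal stretch with at least one hind limb extended) counted over 30 min; % inhibition calculated. Mean ± SEM, Student's t test.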"}, "Mus musculus [17]": {"system": "Mus musculus", "assay": "Analgesic activity in Swiss Albino mouse assessed as number of acetic acid-induced writhing per 30 min after 100 mg/kg, ip", "format": "functional", "conditions": "route intraperitoneal", "summary_of_the_method": "as §7"}, "Mus musculus [18]": {"system": "Mus musculus", "assay": "Anticonvulsant activity in Swiss Albino mouse at 300 mg/kg, ip after 4 hrs by scSTY test", "format": "functional, organism-based", "parameters": "dose 300 mg/kg", "summary_of_the_method": "as §6"}, "Rattus norvegicus [19]": {"system": "Rattus norvegicus", "assay": "Anti-cold allodynia effect in Sprague-Dawley rat CCI model assessed as duration of paw withdrawal 100 mg/kg, ip after 1.5 hr", "format": "functional", "conditions": "route intraperitoneal", "summary_of_the_method": "as §5"}, "Rattus norvegicus [20]": {"species": "Rattus norvegicus", "assay": "Anti-dynamic allodynic effect in Sprague-Dawley rat CCI model assessed as latency to paw withdrawal after 0.5 hr", "format": "functional", "summary_of_the_method": "as §3"}, "Mus musculus [21]": {"system": "Mus musculus", "assay": "Anticonvulsant activity in Swiss Albino mouse at 300 mg/kg, ip after 0.5 hr by scSTY test", "format": "functional, organism-based", "parameters": "dose 300 mg/kg", "summary_of_the_method": "as §6"}, "Rattus norvegicus [22]": {"species": "Rattus norvegicus", "assay": "Anti-dynamic allodynic effect in Sprague-Dawley rat CCI model assessed as latency to paw withdrawal after 1.5 hr", "format": "functional", "summary_of_the_method": "as §3"}, "Mus musculus [23]": {"system": "Mus musculus", "assay": "Neurotoxicity in Swiss Albino mouse at 300 mg/kg, ip after 4 hrs by rotarod test", "format": "functional, organism-based", "parameters": "dose 300 mg/kg", "summary_of_the_method": "(§8)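 Swiss mice (20-25 g) are trained on an accelerating rotorod (10 rpm, 3.2 cm rod), then injected i.p. at 30, 100 or 300 mg/kg, with three per group. Neurotoxicity means failure to keep equilibrium for at least 1 min in each of three trials, checked at 0.5 and 4 h. The value reported is the minimum dose affecting half or more of the mice.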"}, "Rattus norvegicus [24]": {"system": "Rattus norvegicus", "assay": "Anti-cold allodynia effect in Sprague-Dawley rat CCI model assessed as duration of paw withdrawal 100 mg/kg, ip after 2 hr", "format": "functional", "conditions": "route intraperitoneal", "summary_of_the_method": "as §5"}, "Rattus norvegicus [25]": {"system": "Rattus norvegicus", "assay": "Effect on spontaneous pain in Sprague-Dawley rat SNL model assessed as duration of paw withdrawal at 100 mg/kg, ip after 2 hrs", "format": "functional", "conditions": "route intraperitoneal", "summary_of_the_method": "as §4"}, "Mus musculus [26]": {"system": "Mus musculus", "assay": "Neurotoxicity in Swiss Albino mouse at 300 mg/kg, ip after 0.5 hr by rotarod test", "format": "functional, organism-based", "parameters": "dose 300 mg/kg", "summary_of_the_method": "as §8"}, "Mus musculus [27]": {"system": "Mus musculus", "assay": "Anticonvulsant activity in Swiss Albino mouse at 300 mg/kg, ip after 0.5 hr by scPTZ test", "format": "functional, organism-based", "parameters": "dose 300 mg/kg", "summary_of_the_method": "as §6"}, "Rattus norvegicus [28]": {"system": "Rattus norvegicus", "assay": "Anti-cold allodynia effect in Sprague-Dawley rat CCI model assessed as duration of paw withdrawal 100 mg/kg, ip after 1 hr", "format": "functional", "conditions": "route intraperitoneal", "summary_of_the_method": "as §5"}, "Rattus norvegicus [29]": {"species": "Rattus norvegicus", "assay": "Anti-dynamic allodynic effect in Sprague-Dawley rat CCI model assessed as latency to paw withdrawal after 2.5 hr", "format": "functional", "summary_of_the_method": "as §3"}, "Mus musculus [30]": {"system": "Mus musculus", "assay": "Anticonvulsant activity in Swiss Albino mouse at 300 mg/kg, ip after 0.5 hr by MES test", "format": "functional, organism-based", "parameters": "dose 300 mg/kg", "summary_of_the_method": "as §6"}}, "note": "Active and inactive are the calls of the source. No cut-off for these calls is given here.", "data": [{"smiles": "O=C(O)CCCNC(=O)NN=C(Cc1ccccc1)Cc1ccccc1", "values": [{"measurement": "Activity", "setting": "Rattus norvegicus [1]", "result": 3.2, "unit": "s"}, {"measurement": "Activity", "setting": "Rattus norvegicus [2]", "result": 9.2, "unit": "s"}, {"measurement": "Activity", "setting": "Rattus norvegicus [3]", "result": 10.9, "unit": "s"}, {"measurement": "Activity", "setting": "Rattus norvegicus [4]", "result": 22.2, "unit": "s"}, {"measurement": "Activity", "setting": "Rattus norvegicus [5]", "result": 1.3, "unit": "s"}, {"measurement": "Activity", "setting": "Rattus norvegicus [6]", "result": 7.9, "unit": "s"}, {"measurement": "Activity", "setting": "Rattus norvegicus [7]", "result": 8.5, "unit": "s"}, {"measurement": "Activity", "setting": "Rattus norvegicus [8]", "result": 9.7, "unit": "s"}, {"measurement": "Activity", "setting": "Rattus norvegicus [9]", "result": 8.9, "unit": "s"}, {"measurement": "Activity", "setting": "Rattus norvegicus [10]", "result": 24.6, "unit": "s"}, {"measurement": "Activity", "setting": "Rattus norvegicus [11]", "result": 7.4, "unit": "s"}, {"measurement": "Activity", "setting": "Rattus norvegicus [12]", "result": 13.5, "unit": "s"}, {"measurement": "Activity", "setting": "Rattus norvegicus [13]", "result": 8.3, "unit": "s"}, {"measurement": "Activity", "setting": "Mus musculus [14]", "result": "inactive"}, {"measurement": "Activity", "setting": "Mus musculus [15]", "result": "Active"}, {"measurement": "inhibition in vivo at 100 mg/kg", "setting": "Mus musculus [16]", "result": 94, "unit": "%"}, {"measurement": "Activity", "setting": "Mus musculus [17]", "result": 10.3}, {"measurement": "Activity", "setting": "Mus musculus [18]", "result": "Active"}, {"measurement": "Activity", "setting": "Rattus norvegicus [19]", "result": 10.4, "unit": "s"}, {"measurement": "Activity", "setting": "Rattus norvegicus [20]", "result": 12, "unit": "s"}, {"measurement": "Activity", "setting": "Mus musculus [21]", "result": "Active"}, {"measurement": "Activity", "setting": "Rattus norvegicus [22]", "result": 10.9, "unit": "s"}, {"measurement": "Activity", "setting": "Mus musculus [23]", "result": "inactive"}, {"measurement": "Activity", "setting": "Rattus norvegicus [24]", "result": 9.1, "unit": "s"}, {"measurement": "Activity", "setting": "Rattus norvegicus [25]", "result": 11.8, "unit": "s"}, {"measurement": "Activity", "setting": "Mus musculus [26]", "result": "inactive"}, {"measurement": "Activity", "setting": "Mus musculus [27]", "result": "inactive"}, {"measurement": "Activity", "setting": "Rattus norvegicus [28]", "result": 11.6, "unit": "s"}, {"measurement": "Activity", "setting": "Rattus norvegicus [29]", "result": 10.3, "unit": "s"}, {"measurement": "Activity", "setting": "Mus musculus [30]", "result": "inactive"}]}]}
